Results taken from paper PMC5899023 (Nanomedicine : nanotechnology, biology, and medicine, 2018).
Where “and” joins values, the source holds several entries; their conditions need not be identical. Identical values can stand only once. Like-named read-outs stand apart in the source and are kept apart here.

Legend:
[1] = mouse, in vivo
[2] = tested on: 1205 Lu melanoma cell line; test: MTS cell viability, 1205 Lu; assay type: cell-based; details: Homo sapiens, 72 h, read-out: IC50 1205 Lu
In short: (§1)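 MTS viability assay. Cells were grown at 37°C in humidified 5% CO2: melanoma lines UACC 903 and 1205 Lu (BRAF V600E) or C8161.Cl9 and MelJuSo (BRAF wild type), or normal […]. 5×10³ cells/well were treated 48 h after seeding for 72 h with rising concentrations of free or nanoliposomal test compound (nanoliposomal: 10–100 μmol/L). IC50 came from 3 independent experiments; group values are averages across the lines.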

[3] = tested on: UACC 903 xenograft; test: UACC 903 xenograft tumor growth in nude mice; assay type: in vivo; details: for % in-vivo tumor inhibition at day 21 in Nude mice: in DMSO, i.p.
In short: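 Female athymic nude mice aged 3–4 weeks received 1×10⁶ UACC 903 cells in 0.2 mL DMEM/10% FBS subcutaneously above both rib cages. At day 8 (vascularized tumors of 50–75 mm³), mice were randomized (3/group, 2 tumors/mouse) and dosed daily i.p. with free test compound in DMSO (5 or 10 mg/kg) or DMSO vehicle for 3–4 weeks. Tumor dimensions and body weight were taken on alternate days; % inhibition was scored at day 21. Run twice independently.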

[4] = target: T1, cPLA2 (Homo sapiens, UniProt P47712); test: cPLA2 activity assay; assay type: biochemical
T1 sequence (P47712 1-749): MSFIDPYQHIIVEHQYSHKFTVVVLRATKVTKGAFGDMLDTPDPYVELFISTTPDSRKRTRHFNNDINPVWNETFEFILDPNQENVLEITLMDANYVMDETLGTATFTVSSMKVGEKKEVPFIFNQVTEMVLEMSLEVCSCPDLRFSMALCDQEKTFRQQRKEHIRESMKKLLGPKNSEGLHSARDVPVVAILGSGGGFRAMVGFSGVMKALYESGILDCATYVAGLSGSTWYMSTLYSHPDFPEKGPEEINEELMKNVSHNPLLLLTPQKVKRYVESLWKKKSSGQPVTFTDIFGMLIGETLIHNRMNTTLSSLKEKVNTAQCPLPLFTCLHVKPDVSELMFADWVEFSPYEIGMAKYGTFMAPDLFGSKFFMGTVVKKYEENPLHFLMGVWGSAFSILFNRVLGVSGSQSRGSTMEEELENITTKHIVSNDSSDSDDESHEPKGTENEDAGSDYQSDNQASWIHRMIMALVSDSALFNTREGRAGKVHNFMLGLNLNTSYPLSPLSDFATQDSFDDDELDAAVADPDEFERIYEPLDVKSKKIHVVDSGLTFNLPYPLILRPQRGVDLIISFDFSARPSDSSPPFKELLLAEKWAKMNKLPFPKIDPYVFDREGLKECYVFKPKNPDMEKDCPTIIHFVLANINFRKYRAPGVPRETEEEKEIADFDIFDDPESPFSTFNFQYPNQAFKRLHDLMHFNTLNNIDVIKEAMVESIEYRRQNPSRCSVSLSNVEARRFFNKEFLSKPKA
In short: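 Colorimetric cPLA2 assay (commercial kit) on UACC 903 lysate made in Hepes pH 7.4 with 1 mM EDTA. sPLA2 was removed by 30 kDa cutoff filtration and iPLA2 was blocked with bromoenol lactone. Lysate was treated with free or nanoliposomal test compound (0.5–10 μmol/L); DMSO or empty nanoliposome defined 100% activity. Arachidonoyl thio-PC substrate ran for 1 h, then DTNB was added and absorbance read at 414 nm.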

[5] = tested on: four melanoma cell lines (UACC 903, 1205 Lu, C8161.Cl9, MelJuSo); test: MTS cell viability, melanoma cell lines taken together; assay type: cell-based
In short: as §1

[6] = tested on: FOM103 normal melanocytes; test: MTS cell viability, FOM103; assay type: cell-based; details: Melanocyte, 72 h, read-out: IC50 FOM103
In short: as §1

[7] = tested on: FF2441 normal human fibroblast cell line; test: MTS cell viability, FF2441; assay type: cell-based; details: FF2441, 72 h, read-out: IC50 FF2441
In short: as §1

[8] = tested on: cPLA2; details: various in-vitro studies; ref [13], [37]; cited from earlier work
[9] = tested on: UACC 903 melanoma cell line; test: MTS cell viability, UACC 903; assay type: cell-based; details: Homo sapiens, UACC-903, 72 h, read-out: IC50 UACC 903
In short: as §1

[10] = tested on: C8161.Cl9 melanoma cell line; test: MTS cell viability, C8161.Cl9; assay type: cell-based; details: 72 h, read-out: IC50 C8161.Cl9
In short: as §1

[11] = Hemolytic activity; assay type: cell-based; details: human, human erythrocytes, 5% v/v suspension
In short: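 Erythrocytes from fresh EDTA-anticoagulated human blood, separated at 1,500 rpm for 10 min at 4°C using PBS. A 5% v/v suspension in PBS was exposed to free or nanoliposomal test compound (10–40 μmol/L), ethanol or empty liposome (negative controls), or 1% Triton X-100, at 37°C for 60 min. After a 12,000 rpm spin, supernatant A540 was read. % hemolysis = sample A540 / Triton A540 × 100.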

[12] = tested on: normal cells FOM103 and FF2441; test: MTS cell viability, normal cells taken together; assay type: cell-based; details: FF2441, read-out: average IC50 for killing normal FOM103 and FF2441
In short: as §1

[13] = 14-day repeated dose study to identify the MTD; details: for % weight loss at day 14 in Swiss Webster mice: in DMSO, i.p. daily, 14 days

## CCCCC/C=C\C/C=C\C/C=C\C/C=C\CCCC(=O)C(F)(F)F [ATK, Arachidonyl trifluoromethyl ketone]
[1]
  % weight loss at day 14 in Swiss Webster mice: Animal mortality occurred
[2]
  IC50: 26.1 ± 4.4 µM
[3]; 5 mg/kg body weight
  % in-vivo tumor inhibition at day 21 in Nude mice: 12.9 ± 6.30%
[3]; 10 mg/kg body weight
  % in-vivo tumor inhibition at day 21 in Nude mice: 32.5 ± 5.73%
[3]; 5 and 10 mg/kg i.p. daily in DMSO
  changes in body weight of tumor-bearing mice: did not show any significant changes in body weight
[3]; free ATK in DMSO, 5 and 10 mg/kg (MTD) i.p. daily, 3-4 weeks
  reduction in tumor volume: approximately 30%
[4]
  IC50: 1850 nM
[5]; average melanoma versus average normal cells
  fold more effective at killing melanoma cells than normal cells: 3 fold
[5]; read-out: average IC50 for melanoma cells
  IC50: 22 µM
[6]
  IC50: 57.9 ± 10.4 µM
[7]
  IC50: 63.3 ± 10.3 µM
[8]
  potency in inhibiting cPLA2 over sPLA2 and iPLA2: 500 fold
[9]
  IC50: 26.3 ± 2.1 µM
[10]
  IC50: 18.6 ± 3.1 µM
[11]
  hemolysis at 60 min: 2 to 3%
  hemolysis at 60 min, 40 μmol/L: 2.9%
[12]
  IC50: 60 µM
[13]; 5 mg/kg body weight
  % weight loss at day 14 in Swiss Webster mice: No weight loss
[13]; 10 mg/kg body weight
  % weight loss at day 14 in Swiss Webster mice: 3.1 ± 3.52%
[13]; 15 mg/kg body weight
  % weight loss at day 14 in Swiss Webster mice: 14.5% and 14.5 ± 0.95%
[13]; 20 mg/kg body weight
  % weight loss at day 14 in Swiss Webster mice: Death in 10 days
[13]; 30 mg/kg body weight
  % weight loss at day 14 in Swiss Webster mice: Death in 8 days
[13]; Swiss Webster, mouse, in vivo, ip
  MTD at 14 days: 10 mg/kg
